In ChEMBL document CHEMBL1122443, “Synthesis and antitumor evaluation of selected 5,6-disubstituted 1(2)H-indazole-4,7-diones” (1983):
Activity calls are given as the source filed them. The calls are words filed in the database; no cut-off is given here.

Columns and labels:
[1] = tested on: Mus musculus; assay: Antitumor activity in CF1 mice bearing Ehrlich ascites carcinoma measured as percentage inhibition at 50 mg/kg; assay type: functional
Outline: (§1)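 Ehrlich ascites model in male CF1 mice (22–25 g): 2 × 10⁶ cells ip on day 0, ip dosing days 1–8, kill on day 9. Percent inhibition = 100 − [(treated volume × treated ascrit)/(control volume × control ascrit)]. Greater than 80% was taken as significant. Vehicle was 0.05% Tween 80, alone or with 5% absolute EtOH. 6-Mercaptopurine was the positive control.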

[2] = tested on: Mus musculus; assay: Antitumor activity in 18 CF1 mice bearing Ehrlich ascites carcinoma measured as survivors on day 9 at 50 mg/kg; 16/18; assay type: functional
[3] = tested on: Mus musculus; assay: Antitumor activity in CF1 mice bearing Ehrlich ascites carcinoma measured as ascites volume at 50 mg/kg; assay type: functional
Outline: (§2)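 Male CF1 mice (22–25 g) received 2 × 10⁶ Ehrlich carcinoma cells ip on day 0. Dosing was ip daily on days 1–8, with sacrifice on day 9. Ascites fluid volume per mouse and ascrit (packed cell volume) were measured for each group. Vehicle was 0.05% Tween 80, or 5% absolute EtOH in 0.05% Tween 80, used for both compound and control. 6-Mercaptopurine was the positive control.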

[4] = tested on: Mus musculus; assay: Antitumor activity in CF1 mice bearing Ehrlich ascites carcinoma measured as percent ascrit packed cell volume at 50 mg/kg; assay type: functional; outline: as §2
[5] = tested on: Mus musculus; assay: Antitumor activity in CF1 mice bearing Ehrlich ascites carcinoma measured as percentage inhibition at 5 mg/kg; assay type: functional; outline: as §1
[6] = tested on: Mus musculus; assay: Antitumor activity in CF1 mice bearing Ehrlich ascites carcinoma measured as survivors on day 9 at 3 mg/kg; 3/6; assay type: functional
[7] = tested on: Mus musculus; assay: Antitumor activity in CF1 mice bearing Ehrlich ascites carcinoma measured as ascites volume at 3 mg/kg; assay type: functional; outline: as §2
[8] = tested on: Mus musculus; assay: Antitumor activity in CF1 mice bearing Ehrlich ascites carcinoma measured as ascites volume at 5 mg/kg; assay type: functional; outline: as §2
[9] = tested on: Mus musculus; assay: Average days survived for treated / average days survived for control at 1 (mg/kg); 10.2/9.2; assay type: functional
[10] = tested on: Mus musculus; assay: Antitumor activity in CF1 mice bearing Ehrlich ascites carcinoma measured as survivors on day 9 at 5 mg/kg; 5/5; assay type: functional
[11] = tested on: Mus musculus; assay: Antitumor activity in CF1 mice bearing Ehrlich ascites carcinoma measured as percentage inhibition at 3 mg/kg; assay type: functional; outline: as §1
[12] = tested on: Mus musculus; assay: Antitumor activity in CF1 mice bearing Ehrlich ascites carcinoma measured as percent ascrit packed cell volume at 3 mg/kg; assay type: functional; outline: as §2
[13] = tested on: Mus musculus; assay: Antitumor activity in CF1 mice bearing Ehrlich ascites carcinoma measured as percent ascrit packed cell volume at 5 mg/kg; assay type: functional; outline: as §2
[14] = tested on: Mus musculus; assay: Anti tumor activity in mice bearing lymphocytic leukemia P-388 at 1 mg/kg; assay type: functional
Outline: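 Male BDF1 mice (20–23 g) were inoculated ip with 1 × 10⁶ P-388 leukemia cells on day 0. Compound was given ip once daily on days 1–14 in 0.05% Tween 80 vehicle, with a vehicle control group and 5-fluorouracil as positive control. Activity was scored as % T/C, average days survived treated/control, with >125% taken as significant.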

[15] = tested on: Mus musculus; assay: Antitumor activity in CF1 mice bearing Ehrlich ascites carcinoma measured as percentage inhibition at 8 mg/kg; assay type: functional; outline: as §1
[16] = tested on: Mus musculus; assay: Antitumor activity in CF1 mice bearing Ehrlich ascites carcinoma measured as survivors on day 9 at 3 mg/kg; 5/6; assay type: functional
[17] = tested on: Mus musculus; assay: Antitumor activity in CF1 mice bearing Ehrlich ascites carcinoma measured as ascites volume at 8 mg/kg; assay type: functional; outline: as §2
[18] = tested on: Mus musculus; assay: Antitumor activity in CF1 mice bearing Ehrlich ascites carcinoma measured as survivors on day 9 at 5 mg/kg; 4/6; assay type: functional
[19] = tested on: Mus musculus; assay: Antitumor activity in CF1 mice bearing Ehrlich ascites carcinoma measured as survivors on day 9 at 8 mg/kg; 4/6; assay type: functional
[20] = tested on: Mus musculus; assay: Antitumor activity in CF1 mice bearing Ehrlich ascites carcinoma measured as percentage inhibition at 3 mg/kg; IA= inactive; assay type: functional, organism-based; set-up: dose 3 mg/kg
Outline: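 In the Ehrlich ascites model, male CF1 mice (22–25 g) received 2 × 10⁶ cells ip on day 0 and compound ip on days 1–8, with a vehicle of 0.05% Tween 80 ± 5% EtOH. Ascites volume and ascrit were taken on day 9. % inhibition = 100 − [(vol × ascrit, treated)/(vol × ascrit, control)], with >80% taken as significant.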

[21] = tested on: Mus musculus; assay: Antitumor activity in CF1 mice bearing Ehrlich ascites carcinoma measured as percent ascrit packed cell volume at 8 mg/kg; assay type: functional; outline: as §2

Work on `Sc1ncnc2nc[nH]c12` [MERCAPTOPURINE ANHYDROUS] yielded an inhibition in vivo at 50 mg/kg [1] of 96.3%, a Survivors [2] of 16 and an ascites volume [3] of 0.2 ml mouse-1. The packed cell volume [4] was 10.5%.

`Cc1noc2c1C(=O)C(Cl)=C(Cl)C2=O` was tested, and the inhibition in vivo at 5 mg/kg [5] was 100%, the Survivors [6] was 3 and the ascites volume [7] was 0 ml mouse-1. For the same compound, the ascites volume [8] was 0 ml mouse-1, the “Average survival (days)” value [9] was 10.2 and the Survivors [10] was 5. The inhibition in vivo at 3 mg/kg [11] was 100%, the packed cell volume [12] was 0% and the packed cell volume [13] was 0%. For the same compound, the T/C [14] was 111%.

With `CC(=O)NC1=C(Cl)C(=O)c2c(cnn2C(C)=O)C1=O` the inhibition in vivo at 5 mg/kg [5] was 95.6%, the inhibition in vivo at 8 mg/kg [15] was 25.5% and the Survivors [16] was 5. It also gave an ascites volume [7] of 2.9 ml mouse-1, an ascites volume [8] of 0.3 ml mouse-1 and an ascites volume [17] of 0.75 ml mouse-1. The Survivors [18] was 4, the Survivors [19] was 4 and the inhibition [20] was “inactive”. For the same compound, the packed cell volume [12] was 45.5%, the packed cell volume [13] was 5.9% and the packed cell volume [21] was 31.7%.
